Laboratory results reported in ChEMBL document CHEMBL4828732, “Synthesis and biological evaluation of selective survivin inhibitors derived from the MX-106 hydroxyquinoline scaffold” (Eur J Med Chem, 2021).
Activity calls are given as the source filed them. The rule behind the calls is not given here.

Experiments:
[1] = Metabolic stability of the compound in mouse liver microsomes assessed as clearance at 10 uM incubated for 10 mins in presence of NADPH by UPLC-MS analysis; assay type: ADME, Microsome
[2] = test system: OVCAR-8; test: cells; conditions: Homo sapiens, OVCAR-8, 72 h
[3] = Metabolic stability of the compound in human liver microsomes assessed as half life at 10 uM incubated for 10 mins in presence of NADPH by UPLC-MS analysis; assay type: ADME, Microsome
[4] = test system: OVCAR-3; test: cells; conditions: Homo sapiens, OVCAR-3, 72 h
[5] = test system: RPMI-7951; test: cells; conditions: Homo sapiens, RPMI-7951, 72 h
[6] = test system: MDA-MB-453; test: cells; conditions: Homo sapiens, MDA-MB-453, 72 h
[7] = Metabolic stability of the compound in rat liver microsomes assessed as half life at 10 uM incubated for 10 mins in presence of NADPH by UPLC-MS analysis; assay type: ADME, Microsome
[8] = test system: MDA-MB-435/LCC6MDR1; test: cells; conditions: Homo sapiens, MDA-MB-435, 72 h
[9] = Resistance index, ratio of IC50 for antiproliferation activity against human MDA-MB-435/LCC6MDR cells to IC50 for antiproliferation activity against human MDA-MB-435 cells assessed as cell growth inhibition measured after 72 hrs by MTS assay; assay type: functional
[10] = test system: MDA-MB-435; test: cells; conditions: Homo sapiens, MDA-MB-435, 72 h
[11] = test system: A-375; test: cells; conditions: Homo sapiens, A-375, 72 h
[12] = test system: SK-BR-3; test: cells; conditions: Homo sapiens, SK-BR-3, 72 h
[13] = Metabolic stability of the compound in rat liver microsomes assessed as clearance at 10 uM incubated for 10 mins in presence of NADPH by UPLC-MS analysis; assay type: ADME, Microsome
[14] = Metabolic stability of the compound in mouse liver microsomes assessed as half life at 10 uM incubated for 10 mins in presence of NADPH by UPLC-MS analysis; assay type: ADME, Microsome
[15] = Metabolic stability of the compound in human liver microsomes assessed as clearance at 10 uM incubated for 240 mins in presence of NADPH by UPLC-MS analysis; conditions: 4 h
[16] = test system: A-375; test: Downregulation of survivin protein expression in human A-375 cells at 10 uM measured after 24 hrs by Westernblot analysis; assay type: functional, cell-based
Outline: (§1)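 A375 cells (2 × 10⁶ per 10-cm dish) attached overnight, then treated 24 h in DMEM with 1, 5 or 10 μM. Lysed in RIPA with protease/phosphatase inhibitors; protein measured by Bradford. 50 μg run on SDS-PAGE, transferred to PVDF, blocked in 5% milk, probed overnight at 4°C for survivin, cleaved PARP, cIAP1, XIAP, Livin, with HRP-GAPDH as loading control; ECL detection.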

[17] = test system: A-375; test: Induction of apoptosis in human A-375 cells assessed as increase in cleaved PARP level after 24 hrs by Western blot analysis; assay type: functional, cell-based; outline: as §1
[18] = test system: SK-OV-3; test: Downregulation of survivin protein expression in human SK-OV-3 cells measured after 24 hrs by Westernblot analysis; assay type: functional, cell-based
Outline: (§2)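 Ovarian cancer cells treated 24 h at 2 and 4 μM, or vehicle, in serum-free RPMI 1640. Lysed in RIPA with protease inhibitor; 100 μg protein per lane run on 10% SDS-PAGE, transferred to PVDF, blocked in 5% milk. Probed for survivin, MCL1 and GAPDH; HRP secondary with ECL detection.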

[19] = test system: OVCAR-3; test: Downregulation of survivin protein expression in human OVCAR-3 cells measured after 24 hrs by Westernblot analysis; assay type: functional, cell-based; outline: as §2
[20] = test system: OVCAR-8; test: Downregulation of survivin protein expression in human OVCAR-8 cells measured after 24 hrs by Westernblot analysis; assay type: functional, cell-based; outline: as §2
[21] = test system: A-375; test: Antitumor activity against human A-375 cells xenografted in NSG mouse assessed as reduction in tumor weight at 20 mg/kg, ip administrated 3 times a week for 15 days; assay type: functional; set-up: scale not given: the % may be the effect or the level left; conditions: time 15 day
[22] = test system: OVCAR-8; test: Antitumor activity against luciferase-tagged human OVCAR-8 cells xenografted into left side ovarian bursa of NSG mouse assessed as reduction in number of metastatic tumor in spleen at 20 mg/kg, […] by histological analysis; assay type: functional, organism-based
[23] = Toxicity in NSG mouse xenografted with human A-375 cells assessed as reduction in body weight at 40 mg/kg, ip administrated 3 times a week for 15 days; assay type: organism-based; conditions: in vivo, 360 h, time 15 day
[24] = test system: A-375; test: Antitumor activity against human A-375 cells xenografted in NSG mouse assessed as reduction in tumor weight at 40 mg/kg, ip administrated 3 times a week for 15 days; assay type: functional; set-up: scale not given: the % may be the effect or the level left; conditions: time 15 day
[25] = test system: A-375; test: Downregulation of survivin protein expression in human A-375 cells measured after 24 hrs by Westernblot analysis; assay type: functional, cell-based; outline: as §1
[26] = Toxicity in NSG mouse xenografted with human OVCAR-8 cells assessed as reduction in body weight at 20 mg/kg, ip administrated 3 times a week for 15 days; assay type: organism-based; conditions: in vivo, 360 h, time 15 day
[27] = test system: OVCAR-8; conditions: Homo sapiens, dose 20.0 mg/kg, time 15.0 day
[28] = test system: A-375; test: Antitumor activity against human A-375 cells xenografted in NSG mouse assessed as tumor growth inhibition at 20 to 40 mg/kg, ip administrated 3 times a week for 15 days; assay type: functional, organism-based; conditions: dose 20-40 mg/kg, time 15.0 day
[29] = Toxicity in NSG mouse xenografted with human A-375 cells assessed as reduction in body weight at 20 mg/kg, ip administrated 3 times a week for 15 days; assay type: organism-based; conditions: in vivo, 360 h, time 15 day
[30] = test system: OVCAR-8; test: Antitumor activity against luciferase-tagged human OVCAR-8 cells xenografted into left side ovarian bursa of NSG mouse assessed as reduction in number of metastatic tumor in intestine at 20 mg/kg, ip administrated 3 times a week for 15 days by histological analysis; assay type: functional, organism-based; conditions: time 15.0 day
[31] = test system: OVCAR-8; test: Antitumor activity against human OVCAR-8 cells xenografted in NSG mouse assessed as tumor weight at 20 mg/kg, ip administrated 3 times a week for 15 days; conditions: time 15 day
[32] = test system: OVCAR-8; test: Antitumor activity against luciferase-tagged human OVCAR-8 cells xenografted into left side ovarian bursa of NSG mouse assessed as reduction in number of metastatic tumor at 20 mg/kg, ip administrated 3 times a week for 15 days by histological analysis; conditions: time 15.0 day
[33] = test system: OVCAR-8; test: Antitumor activity against luciferase-tagged human OVCAR-8 cells xenografted into left side ovarian bursa of NSG mouse assessed as reduction in number of metastatic tumor in stomach at 20 mg/kg, ip administrated […] by histological analysis; assay type: functional, organism-based
[34] = test system: A-375; test: Induction of apoptosis in human A-375 cells assessed as increase in cleaved […] level after 24 hrs by Western blot analysis; assay type: functional, cell-based
[35] = test system: OVCAR-8; test: Antitumor activity against luciferase-tagged human OVCAR-8 cells xenografted into left side ovarian bursa of NSG mouse assessed as reduction in number of metastatic tumor in kidney at 20 mg/kg, […] by histological analysis; assay type: functional, organism-based

Row | Structure (SMILES) | CLH [1] | IC50 [2] | t1/2 [3] | IC50 [4] | IC50 [5] | IC50 [6] | t1/2 [7] | IC50 [8] | Ratio IC50 [9] | IC50 [10] | IC50 [11] | IC50 [12] | CLH [13] | t1/2 [14] | CLH [15] | Activity [17] | Activity [18] | Activity [19] | Activity [20] | Activity [25] | also measured
1 | Oc1c(CN2CCCCC2)cc(Cn2ncc(-c3ccc(Br)cc3)n2)c2cccnc12 | 35 µL/min/mg | 1.7 µM | 1.3 h | 0.5 µM | 0.9 µM | 1.5 µM | 1.3 h | 1.2 µM | 0.5 | 2.2 µM | 1 µM | 1.9 µM | 18 µL/min/mg | 0.7 h | 17.5 µL/min/mg | – | – | – | – | – | –
2 | CC(C)c1ccc(COCc2cc(-c3ccccc3)c(O)c3ncccc23)cc1 | 5.5 µL/min/mg | 2.6 µM | – | 1.3 µM | 0.7 µM | 0.5 µM | 2.5 h | 1.4 µM | 2.6 | 0.5 µM | 0.5 µM | 0.8 µM | 9.2 µL/min/mg | – | 3.2 µL/min/mg | Active | – | – | – | – | Activity [16]: inactive
3 | Oc1c(CN2CCCC2)cc(Cn2ncc(-c3cccc(Br)c3)n2)c2cccnc12 | 24.3 µL/min/mg | 1.3 µM | 2.3 h | 0.8 µM | 0.6 µM | 2.8 µM | 0.9 h | 0.9 µM | 0.4 | 2.6 µM | 0.6 µM | 2.7 µM | 24.8 µL/min/mg | 1 h | 10 µL/min/mg | – | Active | Active | Active | – | –
4 | Oc1c(CN2CCCCC2)cc(Cn2ncc(-c3ccc(C(F)(F)F)cc3)n2)c2cccnc12 | 21.6 µL/min/mg | – | 1.5 h | – | – | – | 1.6 h | – | – | – | – | – | 14.2 µL/min/mg | – | 15.7 µL/min/mg | Active | Active | Active | Active | Dose-Dependent Effect | Activity [21]: 32%; Activity [22]: Active; Activity [23]: Non-Toxic; Activity [24]: 55%; Activity [26]: Non-Toxic; inhibition [27]: Active; Activity [28]: Dose-Dependent Effect; Activity [29]: Non-Toxic; Activity [30]: inactive; tumor weight [31]: 0.11 g; Activity [32]: Active; Activity [33]: Active; Activity [34]: Active; Activity [35]: Active
5 | CC(C)c1ccc(COCc2cc(-c3cncc4ccccc34)c(O)c3ncccc23)cc1 | 19.9 µL/min/mg | – | 1.4 h | – | 0.5 µM | 1.3 µM | 0.6 h | 1 µM | 1.6 | 0.6 µM | 0.6 µM | 1.5 µM | 36.7 µL/min/mg | 1.2 h | 16.3 µL/min/mg | – | – | – | – | – | –
6 | Oc1c(CN2CCCC2)cc(Cn2ncc(-c3ccc(Br)cc3)n2)c2cccnc12 | 27.8 µL/min/mg | 1.7 µM | 1.9 h | 1 µM | 1.7 µM | 3.1 µM | 1 h | 0.6 µM | 0.2 | 3.1 µM | 0.7 µM | 2.7 µM | 22.6 µL/min/mg | 0.8 h | 12 µL/min/mg | Active | – | – | – | Dose-Dependent Effect | –
